Experimental data of several laboratories.
Compare with care: the assays were run in different laboratories.
CSF1R: Macrophage colony-stimulating factor 1 receptor (CSF1R, Homo sapiens, UniProt P07333)

CC(C)(C)c1cc(C=C(C#N)C#N)cc(Br)c1O
remaining activity (CSF1R; enzyme activity, inhibitor; 0.5 µM): 96.8%

COCc1c(-c2cc3cc(C)cc(OC)c3s2)c2c(N)ncnn2c1CN1CCNC(=O)C1
inhibition (CSF1R; cell-free assay, competition with immobilised ligand; 1 µM): 100%

C#Cc1n[nH]c2c(-c3cn(C(C)c4ccccn4)c(=O)[nH]c3=O)cc(F)cc12 (centres unmarked)
inhibition (CSF1R; enzyme activity, inhibitor; 1 µM): 5.8%

O=c1[nH]c2ccccc2n1C1CCN(Cc2ccc(-c3[nH]c4cc5ncnc5cc4nc3-c3ccccc3)cc2)CC1
remaining signal (CSF1R; cell-free assay; 0.5 µM): 97%

Cn1cc(-c2cccc(N3CCc4c(sc5c4CC(C)(C)C5)C3=O)c2CO)cc(Nc2ccncn2)c1=O
inhibition (CSF1R; enzyme activity, inhibitor; 1 µM): 6%

Cn1cncc1[C@](O)(COc1ccc(C#N)cc1-c1ccc(OC(F)(F)F)cc1)c1ccc(C#N)cc1
remaining binding (Macrophage colony-stimulating factor 1 receptor, autoinhibited (CSF1R, Homo sapiens, UniProt P07333); cell-free assay, competition with immobilised ligand; 1 µM): 93%

COc1ncccc1-c1cnn2ccc(N3CCN(C(=O)OC(C)C)CC3)nc12
remaining binding (CSF1R; binding, competition with immobilised ligand; 1 µM): 100%

Nc1ncc(-c2nc(N3CCOCC3)nc(N3CCOCC3)n2)c(C(F)F)n1
remaining binding (CSF1R; cell-free assay, competition with immobilised ligand; 10 µM): 14%

C#Cc1n[nH]c2c(-c3cn([C@@H](C)c4ccccc4)c(=O)[nH]c3=O)cc(F)cc12
inhibition (CSF1R; enzyme activity, inhibitor; 0.1 µM): 4.9%

N#CC1(c2ccccn2)CCN(Cc2cc(C(=O)O)c(=O)n3ccccc23)CC1
remaining binding (CSF1R; cell-free assay, competition with immobilised ligand; 1 µM): 95%

Cn1cc(-c2cc(F)cc(N3CCn4c(cc5c4CCCC5)C3=O)c2CO)cc(Nc2ccc(N3CCN(C4COC4)CC3)cn2)c1=O
inhibition (CSF1R; enzyme activity, inhibitor; 0.1 µM): 13%
